Screens (PubChem)
Sampled rows, rich in hits. Any-hit rate of the full collection: about 3.8%.
KCNK3 block: human KCNK3 channel inhibition, primary screen; AID 602410; 0.84% of 340,000 active; CHO-KCNK3 thallium flux, FluxOR fluorescence; active compounds read low; O14649; B-score at 10 µM;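 active = B-score under library mean minus 4 SD, starting fluorescence ratio at most library mean plus 5 SD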;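 note: more negative B-score means stronger inhibition of thallium flux through KCNK3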
KCNQ1 pot: potentiates or activates the human KCNQ1 potassium channel; P51787; 0.35% of 310,000 active; CHO-K1 KCNQ1, thallium flux FluxOR fluorescence; active compounds read high; AID 2648; B-score at 10 µM;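 active = fluorescence ratio B-score, a plate-corrected score, at least three library SD, with initial intensity B-score within 5 SD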
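Assay system: stable KCNQ1 CHO-K1 line; medium: assay buffer, equal DMSO in all wells; timing: 90 min dye loading and 20 min compound exposure, both at room temperature; technique: kinetic FluxOR thallium fluorescence, 10-s 1-Hz baseline, 110-s post-stimulus read; read-out basis: B score of baseline-normalized fluorescence ratio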
Kir21 inh: Kir2.1 (mouse) channel inhibition; P35561; HEK293-Kir2.1, FluxOR thallium flux fluorescence; active compounds read low; B-score at 10 µM; 0.85% of 310,000 active; AID 1672;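 active = fluorescence ratio B-score at or below minus 3 SD of library scores, with starting-brightness B-score within 2 SD, cut at about -4.2 in these data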;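 note: channel flux triggered by added potassium and thallium sulfate stimulus; B-score of peak minus minimum fluorescence over baseline after thallium stimulus; more negative B-score means stronger Kir2.1 block with less thallium influx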
Target sequence (P35561 whole entry, looked up): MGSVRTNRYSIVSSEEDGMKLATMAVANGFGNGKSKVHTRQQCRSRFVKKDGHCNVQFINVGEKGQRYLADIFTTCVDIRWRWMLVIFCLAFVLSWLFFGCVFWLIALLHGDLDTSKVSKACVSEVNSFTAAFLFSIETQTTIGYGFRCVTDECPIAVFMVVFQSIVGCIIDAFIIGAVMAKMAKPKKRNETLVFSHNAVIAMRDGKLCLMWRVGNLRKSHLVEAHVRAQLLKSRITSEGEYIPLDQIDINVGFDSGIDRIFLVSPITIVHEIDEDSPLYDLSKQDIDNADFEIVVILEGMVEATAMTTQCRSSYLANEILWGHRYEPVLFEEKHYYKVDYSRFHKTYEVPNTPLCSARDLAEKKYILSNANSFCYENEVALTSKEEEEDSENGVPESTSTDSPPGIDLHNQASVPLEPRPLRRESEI
KCNK9 inh: human KCNK9 channel inhibition; Q9NPC2; AID 488922; HEK293 KCNK9, FluxOR thallium flux fluorescence; active compounds read low; 1.2% of 310,000 active; B-score at 10 µM;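 active = ratio B-score over 3 SD below the library mean, with starting fluorescence within 5 SD of its mean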;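 note: negative B-score means less thallium flux so channel inhibition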
hERG protect: hERG (human) protection from proarrhythmic block. activation (rescue from dofetilide block), less the hit threshold, % at 10 µM. Q12809. AID 1511. 0.51% of 310,000 active. CHO-hERG, FluxOR thallium flux, dofetilide IC70 present;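 active = activation above the mean of controls blocked by dofetilide plus 5 SD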;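 note: thallium influx through hERG after potassium depolarization seen as dye fluorescence rise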
KCNQ1 inh: inhibitors of human KCNQ1 potassium channel; AID 2642; 1.3% of 310,000 active; B-score at 10 µM; CHO-K1 KCNQ1, FluxOR thallium flux fluorescence; active compounds read high; P51787;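 active = compounds whose thallium flux B-score, printed positive for inhibition, exceeds three library SD while starting fluorescence stays within three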;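 note: channel opened by potassium depolarization with thallium stimulus after 20 min compound exposure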
Of the large screens only hits and unclear results are named; the others gave an inactive call.

Cc1ccsc1/C=C/C1=Cc2c(sc(NC(=O)CSc3n[nH]c(N)n3)c2C#N)C(C)(C)C1	KCNQ1 inh 8
CCCOc1ccc(-c2nc(OC)c3ccccc3n2)cc1	KCNK9 inh -6.64
CC(C)(C)c1ccc(OCc2nc(-c3ccccn3)no2)c(Br)c1	KCNK9 inh -6.83
CC(=O)c1c(C)[nH]c(C(=O)Nc2nc(-c3ccc(-c4ccccc4)cc3)cs2)c1C	KCNQ1 inh 8
O=C1C2C(c3cccc(/C=C/c4ccccc4)c3)CC=CC2C(c2ccc3ccccc3c2)N1Cc1ccccc1 (centres undefined)	none
c1ccc(C(c2ccccc2)N2CCN(c3ccc4ccccc4n3)CC2)cc1	KCNK9 inh -7.8
Cc1ccc(OCC(O)CN2CCc3ccccc3C2)c(C)c1 (centres undefined)	Kir21 inh -7.86
O=C1NC(=O)/C(=C/c2cc3c(cc2Br)OCO3)S1	hERG protect 7.0
O=C(CSc1nccn1-c1ccc(Cl)cc1)N1CCCc2ccccc21	Kir21 inh -9.34
O=c1cc(Cl)c(-c2ccccc2)nn1Cc1ccc(Cl)cc1	none
N#Cc1ccccc1OCC(=O)N1CCN(S(=O)(=O)c2ccc(Cl)cc2)CC1	none (no result: KCNQ1 pot, Kir21 inh, KCNK9 inh, hERG protect, KCNQ1 inh)
CC(C)CN=Cc1c(O)c([N+](=O)[O-])cc2oc3c(c12)CCCC3	KCNQ1 pot 15
O=C(NCC1CCCO1)c1ccccc1-c1nc(-c2ccc(Cl)cc2)no1 (centres undefined)	KCNQ1 inh 6
CC(=O)Oc1ccc(C23c4ccccc4C2(OC(C)=O)c2cc(OC(C)=O)ccc23)cc1 (centres undefined)	none (no result: KCNQ1 pot, Kir21 inh, KCNK9 inh, hERG protect, KCNQ1 inh)
O=c1[nH][nH]c2cc(=O)n(-c3ccc(Cl)cc3)nc12	none
CCOC(=O)C1CCN(S(=O)(=O)c2ccc(C)cc2)CC1	none
O=C(CCN1CCOCC1)NNC(=S)NC(=O)c1ccc(Br)cc1	KCNQ1 inh 6
CCS(=O)(=O)c1nc(S(=O)(=O)c2ccc(C)cc2)c(N2CCC3(CC2)OCCO3)s1	none
O=c1c2ccccc2[nH]c(=S)n1CCN1CCCCC1	none
CCN(C/C=C/c1ccccc1OC)Cc1ccccc1	Kir21 inh -4.8
CC(=O)N1CCN(S(=O)(=O)c2cccc(C(=O)Nc3ccccc3N3CCCC3)c2)CC1	none
Cc1cccn2c(/C=N/OCc3ccc(F)cc3)c(-c3ccc(Cl)cc3)nc12	KCNK9 inh -7.77
O=C(c1cc2cc(F)ccc2[nH]1)N1CCN(C(=O)c2ccco2)CC1	none
Cc1cc(C)c(C)c(S(=O)(=O)NCc2ccco2)c1C	Kir21 inh -7.7 (no result: KCNK3 block)
COC(=O)c1sc(NC(=S)NC(=O)c2cccc(Br)c2)nc1C	none
COc1ccc(CCNC(=O)COc2ncnc3ccccc23)cc1	none
Cc1nn(Cc2ccc([N+](=O)[O-])cc2)c(=O)n1N(C)c1ncc(C(F)(F)F)cc1Cl	none
Cc1nn(-c2cc(N3CCCCCC3)ccc2[N+](=O)[O-])c(=O)c2ccccc12	none
CCCn1cc(SCC(=O)NCc2ccco2)c2ccccc21	Kir21 inh -5.16
CC(C)CN1C(=S)SC(C)(C)C1n1oc(=O)n(-c2ccc(Cl)cc2)c1=O (centres undefined)	KCNK3 block -10.6, KCNQ1 inh 15
CSc1nc(C)cc(SCC(=O)N/N=C/c2ccccc2)n1	none
O=c1c(C=NCCN2CCNCC2)c(-c2ccccc2)[nH]n1-c1ccc([N+](=O)[O-])cc1	Kir21 inh -5.4 (no result: KCNK3 block)
COc1cccc(CN(C)CC(=O)Nc2ccccc2N2CCOCC2)c1OC	hERG protect 5.1
CCOC(=O)C1=NN(C(=O)Nc2ccc(OC)cc2)C2C(=O)N(c3cccc(C(F)(F)F)c3)C(=O)C12 (centres undefined)	none
O=C(c1cccnc1)C1CCCN(Cc2nc(Cc3ccccc3)no2)C1 (centres undefined)	none
Cc1c(NC(=O)C(C)OC(=O)CCOc2ccccc2)c(=O)n(-c2ccccc2)n1C (centres undefined)	none
Cc1ccc2c(=O)c(C(=O)NCc3cccs3)c[nH]c2c1	hERG protect 4.8
CN1/C(=C\C(=S)NC(=O)c2cccc(Br)c2)C(C)(C)c2ccccc21	none
Cc1ccc(OCC(=O)NNC(=S)NC(=O)C2CCCCC2)c(C)c1	KCNQ1 pot 8
Cc1ccc(-c2cc(-c3ccccc3)nc(N/N=C/c3cccnc3)n2)cc1	none
CCOC(=O)CN1N=C(c2ccc(Cl)s2)CSC1=O	none
Cc1ccc(C2C3=C(NCCN=C3c3ccccc3)C(=O)N2c2ccccc2)cc1 (centres undefined)	Kir21 inh -8.8
CCCN(C(=O)/C=C/c1nc2ccccc2s1)C1CCS(=O)(=O)C1 (centres undefined)	none (no result: KCNQ1 pot, Kir21 inh, KCNK9 inh, hERG protect, KCNQ1 inh)
CC(=O)c1c(C)nc2ccc([N+](=O)[O-])cc2c1-c1ccccc1	none
CN1CCN(CC(O)(c2ccc(Cl)cc2)c2ccc(Cl)cc2)CC1	Kir21 inh -8.84
CCOc1ccc2c(c1)sc(N)[n+]2Cc1cc(C)cc2cccnc12	Kir21 inh -4.34
COC(=O)C(CC(C)C)NC(=O)CSc1nc(-c2ccccc2)c(C#N)c(=O)[nH]1 (centres undefined)	hERG protect 5.3
CC(=O)c1c(-c2ccccc2)c2cc([N+](=O)[O-])ccc2[nH]c1=O	KCNQ1 pot 8
COc1ccc(C[C@H]2CN3C(=NC[C@H]3Cc3ccccc3)N2CCNC(=O)CCC2CCCCC2)cc1	Kir21 inh -6.1
O=C(Nc1n[nH]c(C(F)(F)F)n1)C1CC1	hERG protect 4.7
Cc1cccn2c(=O)c3cc(C(=O)NC4CCCCC4)c(=N)n(Cc4ccccc4)c3nc12	KCNQ1 inh 7
COc1ccc(OCC(O)CN2CCc3ccccc3C2)cc1 (centres undefined)	none
CCN(CC)C(=O)[C@H]1C[C@H](CC(=O)NCc2cccc(C(F)(F)F)c2)C(=O)N2CCc3c([nH]c4cc(-c5ccco5)ccc34)[C@]12C	none (no result: KCNQ1 pot, Kir21 inh, KCNK9 inh, hERG protect, KCNQ1 inh)
COc1ccc(S(=O)(=O)N2CCN(C(=O)c3ccc([N+](=O)[O-])o3)CC2)cc1	none
CCCCn1nc(C(=O)N[C@@H](CCSC)c2nc3ccccc3[nH]2)c2ccccc2c1=O	KCNK9 inh -7.5
O=C(c1ccco1)N1CCN(c2ncnc3scc(-c4cccs4)c23)CC1	none
CCNc1nc(NC(C)C)nc(N(C#N)CCOc2ccc(Cl)cc2Cl)n1	KCNK3 block -10.8, KCNK9 inh -7.46
CN(CCOCCOc1ccc2ccccc2c1)Cc1ccccc1	Kir21 inh -7.01
CC(=O)c1ccc(NC(=O)c2ccc3nc(-c4ccco4)c(-c4ccco4)nc3c2)cc1	KCNK3 block -11
CCS(=O)(=O)N1CCC(C(=O)Nc2cccc(F)c2)CC1	none
CC(NC(=O)COC(=O)c1cccs1)c1ccccc1 (centres undefined)	none
COc1ccc(CCNC(=O)COc2ccc(N(C)S(=O)(=O)c3ccc(Cl)cc3)cc2)cc1	Kir21 inh -5.9
CCOC(=O)c1c(-c2ccccc2)csc1NC(=S)NC	KCNQ1 pot 38, hERG protect 8.9
